Source: ChEMBL document CHEMBL1153527, “Discovery of a novel series of quinolone and naphthyridine derivatives as potential topoisomerase I inhibitors by scaffold modification” (J Med Chem, 2009)
Values after ≈ are worked out from the molar mass of the structure shown. Active and inactive are the calls of the source. The calls are words filed in the database; no cut-off is given here.

Legend:
HT-29 [1] = assay: Cytotoxicity against human HT-29 cells assessed as inhibition of anchorage-dependent colony formation at 5 uM after 14 days; type: functional, cell-based
Summary of the method: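 HT-29 cells were plated at 500 per well and allowed to attach for 24 h. They were then exposed continuously to compound or DMSO for 14 days, with medium replaced every 72 h. Colonies were fixed in 1% formaldehyde/PBS and stained with 0.1% crystal violet.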

HT-29 [2] = assay: Antitumor activity against human HT-29 cells xenografted in athymic BALB/c nude mouse at 75 mg/kg, ip for 10 days measured after 30 days relative to placebo control; type: functional; conditions: route intraperitoneal
Summary of the method: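 Female athymic BALB/c nude mice (35-40 days old, 18-22 g). HT-29 tumours first grown from 1 × 10^7 cells injected s.c. in the axillary fossa, then excised and transplanted. Treatment started at 100-300 mm3. Groups of n=6 were dosed i.p. daily in 400 μL: saline for 10 days, 5 mg/kg for 2 days, or 75/150 mg/kg for 10 days. Caliper volume was V=1/2·a·b². Values are relative to start volume, compared with placebo by Student's t test, and mice were killed on day 30.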

HeLa = assay: Cytotoxicity against p53-deficient human HeLa cells after 48 hrs by SRB assay; type: functional, cell-based
Summary of the method: (§1)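 Cell lines came from CCRC, Taiwan. Cells were seeded at about 5 × 10^3 per well and left overnight. They were then given serum-free medium containing 0-10 μM compound (0.08-10 μM serial dilutions) for 48 h at 37 °C. Cells were fixed with TCA (10% final), stained with SRB (0.4% final), and the dye was dissolved in 10 mM Tris with A515 read. IC50 was taken from a fitted log concentration-response curve.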

HT-29 [3] = assay: Induction of apoptosis in human HT-29 cells assessed as decrease in accumulation at G0/G1 phase at 1 uM after 48 hrs by flow cytometry; type: functional, cell-based
Summary of the method: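 HT-29 cells were exposed to vehicle or 1, 5 or 10 μM compound for 6, 12, 24 or 48 h. Floating and attached cells were collected, fixed in 70% ethanol and treated with 0.1% Triton X-100. They were stained with PI at 50 μg/mL plus RNaseA at 50 μg/mL for 30 min at room temperature in the dark. FL2 DNA content was read on 10000 cells by flow cytometry. The sub-G1 fraction was taken as apoptotic.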

[4] = Cytotoxicity against estrogen receptor-negative human […] cells expressing p53 mutant after 48 hrs by SRB assay; type: functional, cell-based; summary of the method: as §1
U-937 = assay: Cytotoxicity against human U937 cells expressing p53 mutant after 48 hrs by SRB assay; type: functional, cell-based; conditions: U-937, 48 h
SK-OV-3 = assay: Cytotoxicity against human SKOV3 cells after 48 hrs by MTT assay; type: functional, cell-based; conditions: SK-OV-3, 48 h
Summary of the method: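 Cells were seeded at about 5 × 10^3 per well, then given serum-free medium containing 0-10 μM test compound for 48 h at 37 °C. MTT was added at 0.5 mg/mL final for 4 h at 37 °C. Formazan was dissolved in DMSO and OD570 read. IC50 values (50% cell death) came from a fitted log concentration-response curve.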

HT-29 [5] = assay: Induction of apoptosis in human HT-29 cells assessed as apoptotic cells at 10 ug/mL after 24 hrs by annexin V/propidium iodide-based flow cytometry; type: functional
Summary of the method: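 SKOV-3 or HT-29 cells (1-5 × 10^6 cells/mL) were incubated with 0, 5 or 10 μg/mL compound for 24 h. They were then washed and stained with EGFP-Annexin V/PI and analysed immediately by flow cytometry. Annexin V+/PI− cells were scored as apoptotic; PI-permeant cells were scored as necrotic.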

SMILES: CCn1cc(-c2nc3ccc([N+](=O)[O-])cc3o2)c(=O)c2cc(F)c(N3CCNC(C)C3)c(F)c21 (stereo not given)
- Activity (HT-29 [1]): Active
- Activity (HT-29 [2]): 52%
- GI50 (HeLa): 1100 nM
- IC50 (HeLa): 2400 nM
- Activity (HT-29 [3]): Active
- GI50 [4]: 700 nM
- IC50 [4]: 3100 nM
- IC50 (U-937): 1400 nM
- IC50 (SK-OV-3): 0.55 µg/mL (≈ 1.17 µM)
- Activity (HT-29 [5]): 35.9%
